Screening results as filed in PubChem.
bCat KO growth = beta-catenin-lacking colon tumor cell growth suppression. HCT116 beta-catenin knockout viability, CellTiter-Glo, 60 h; hits give low values. viability, % at 10 µM. 140,000 compounds, 1.5% hits. AID 818;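 active = viability at or under a set limit, the compound median less 4 SD, cut at about 6% in these data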;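 also: 0% = Hyamine 1622 control at 20 µM and 100% = untreated cell control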
PTEN del growth = PTEN-deleted cell growth suppression. HCT116 PTEN-null viability, CellTiter-Glo, 60 h; hits give low values. viability, % at 10 µM. 140,000 compounds, 1.2% hits. AID 827;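 active = viability at or below a set limit, 4 SD under the median of all tested compounds, cut at about 3.7% in these data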;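 also: PTEN knockout HCT116 line with beta catenin targeted HCT116 as companion control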
H69AR growth 86K = blocks growth of human H69AR lung tumor cells; H69AR lung tumor viability, ATP luminescence, 72 h; hits give low values; viability, % at 10 µM; 85,000 compounds, 6% hits; AID 598;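 active = viability at or below 40%; inactive = viability above 40%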;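 also: multidrug resistant small cell line overexpressing MRP-1 efflux transporter; 100% = mean luminescence of untreated control wells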
Fibroblast inh = blocks proliferation of human lung fibroblasts. LL 47 human lung fibroblast viability, ATP luminescence; hits give low values. AID 719. viability, % at 10 µM. 85,000 compounds, 1.1% hits;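 active = viability at or below 50% in the single dose screen; inactive = viability above 50%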;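 also: compound exposure lasted 72 h before the ATP readout; 100% = median luminescence of untreated cell-only wells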
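material = human LL 47 lung fibroblast cells | dosing = compounds added from tenfold dosing solution, 0.1% DMSO final | timing = overnight cell rest, 72 h compound treatment at 37 °C | measured by = CellTiter-Glo luminescence measuring cellular ATP | evaluation = % viability versus median cells-only luminescence | control set = cell-only wells, no compound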
HUVEC prolif 384 = human endothelial cell proliferation inhibition; HUVEC proliferation, CellTiter-Glo luminescence, 72 h; hits give low values; viability, % at 10 µM (by protocol); 86,000 compounds, 1.1% hits;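 active = viability at or below 30%; inactive = viability above 30%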;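 also: 100% = median luminescence of DMSO-only cell control wells on each plate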
Numbers without * were called inactive; x = no result shown. This excerpt belongs to a sample that is enriched for hits.

SMILES	bCat KO growth	PTEN del growth	H69AR growth 86K	Fibroblast inh	HUVEC prolif 384
CSc1nc(SCC(=O)NC(c2ccccc2)c2ccccc2)c2c3c(sc2n1)CN(C)CC3	70	33	12*	48*	31
Cc1cc(C)n(-c2nc(NC(C)C)nc(NC(C)C)n2)n1	42	57	x	x	x
CC(=O)Oc1ccc2ccccc2c1C(NC(=O)Cc1ccccc1)c1ccc(Cl)cc1 (stereo not drawn)	0.8*	0.9*	x	x	x
COC(=O)c1ccc2c(=O)n(CCC3=CCCCC3)c(SCC(=O)N3CCCC3)nc2c1	x	x	48	100	78
CCOC(=O)Cc1csc(N/C(=N/S(=O)(=O)c2cc(Br)ccc2OCC)c2ccccc2)n1	90	98	x	x	x
COc1ccc(N=c2oc3cc(O)ccc3cc2C(=O)NCC2CCCO2)cc1 (stereo not drawn)	96	100	79	111	80
CC1=C/C(=N\OS(=O)(=O)c2ccccc2)C(C)=CC1=O	1.8*	1.7*	x	x	x
C[C@]12CC[C@@H]3c4ccc(O)cc4CC[C@H]3[C@@H]1CCC2=O	78	75	81	93	78
CCC1(C)Cc2c(sc3c2c(=O)n(C)c2nnc(SCc4ccccc4)n32)CO1 (stereo not drawn)	72	71	15*	100	70
O=C(CSc1ccc(C(F)(F)F)cc1[N+](=O)[O-])Nc1ccc2ccccc2c1	92	79	x	x	x
O=C(c1nnc(Cc2ccc(Cl)cc2)o1)N1CCc2ccccc2C1	1.1*	0.6*	105	106	109
Cc1cccc(C(=O)N2CCC(Cc3ccccc3)CC2)c1[N+](=O)[O-]	62	78	x	x	x
O=Cc1ccc(OC2OCCOC2Oc2ccc(C=O)cc2)cc1 (stereo not drawn)	92	89	x	x	x
O=C(O)c1ccc(COc2c(F)c(F)c(F)c(F)c2F)o1	93	96	x	x	x
COc1cccc(C(=O)N/N=C/C(Br)=C/c2ccccc2)c1	2.8*	1.7*	x	x	x
CCCC1CCc2c(sc(N)c2C(N)=O)C1 (stereo not drawn)	95	96	96	95	82
CN(Cc1ccc(O)cc1)C1CCCCC1	85	97	30*	x	101
CC(C)(C)c1ccc(COn2c(=O)c(-c3ccco3)[n+]([O-])c3ccccc32)cc1	82	84	34*	61	72
Cc1ccc(S(=O)(=O)Nc2ccccc2-c2ccccc2NS(=O)(=O)c2ccc(C)cc2)cc1	76	76	x	x	x
CCOc1ccc(OCC)c(NC(=O)C2CCCN(S(=O)(=O)c3c(C)noc3C)C2)c1 (stereo not drawn)	18	22	19*	82	78
CN(C)/C=C/C(=O)c1ccc(N2CCN(c3ncc(C(F)(F)F)cc3Cl)CC2)cc1	2.1*	10	0.8*	52	2.3*
c1ccc(-c2nc3cc4ccccc4cc3[nH]2)nc1	40	40	16*	52	55
OCCN1CCN(CCCN2c3ccccc3Sc3ccc(C(F)(F)F)cc32)CC1	1.7*	1.5*	0.8*	47*	2.9*
CCSC1=C(C#N)C(c2ccccc2OC)CC(=O)N1 (stereo not drawn)	92	94	87	98	113
CCOC(=O)c1[nH]c(C)c(C(=O)c2cc(F)ccc2F)c1C	14	13	30*	57	50
SMILES	bCat KO growth	PTEN del growth	H69AR growth 86K	Fibroblast inh	HUVEC prolif 384
CCc1ccccc1-n1c(SCC(=O)Nc2ccc3c(c2)OCCO3)nc2[nH]ncc2c1=O	93	87	39*	75	77
Cc1[nH]n2c(=O)cc(C(C)(C)C)nc2c1-c1ccccc1	13	17	36*	69	50
Cn1c(N)c(C(=O)CCl)c(=O)n(Cc2ccccc2)c1=O	36	36	x	x	x
O=C(N/N=C/c1cn(-c2ccccc2)nc1-c1cc2ccccc2o1)c1cccnc1	7	3.5*	x	x	x
COc1cc(C(=O)Nc2cc(-c3nc4cc(C)ccc4o3)ccc2C)cc(OC)c1OC	97	88	30*	58	43
Cc1ccccc1NC(=S)NC1CC2CCC(C1)N2Cc1ccco1 (stereo not drawn)	68	72	x	x	x
Cc1c(NC(=S)NC(NC(=O)C(C)C)C(Cl)(Cl)Cl)c(=O)n(-c2ccccc2)n1C (stereo not drawn)	91	94	x	x	x
CCn1c2ccccc2c2cc(/C=N/n3cnnc3)ccc21	91	78	74	80	109
CCC(Sc1nnc2c3ccccc3n(CC)c2n1)C(=O)Nc1sc2c(c1C#N)CCCC2 (stereo not drawn)	1.4*	1.4*	x	x	x
CC(C)(C)OC(=O)COc1cc(OCC(=O)OC(C)(C)C)c2c(=O)cc(-c3ccccc3)oc2c1	1.5*	1.7*	x	x	x
C=CCn1c(=O)/c(=C/c2cc(OC)c(OC)c(OC)c2)s/c1=C(/C#N)c1nc2ccccc2n1C	48	56	10*	55	50
O=C(Nc1ccc2nc(-c3cccnc3)[nH]c2c1)C12CC3CC(CC(C3)C1)C2	34	35	30*	48*	6.0*
C/C(Cl)=C/Cn1c(SCc2ccc(Cl)cc2)nc2c1c(=O)[nH]c(=O)n2C	92	86	50	101	93
